13 compounds from ChEMBL document CHEMBL1122423, “N-arylhydroxamic acid N,O-acyltransferase. Positional requirements for the substrate hydroxyl group” (J Med Chem, 1983) can be followed below.

For test [1], the species on record is Cricetulus griseus. Briefly: Inhibition of AHAT-catalyzed transacylation of 4-aminoazobenzene. In short, it runs like this:
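Partially purified hamster hepatic AHAT (2.5–3.75 mg protein) was preincubated 5 min with inhibitor (2.5 μmol in EtOH; 1 mM) before adding acyl-donor substrate (2.5 μmol) and 4-aminoazobenzene (0.375 μmol). The 2.5 mL mix held pyrophosphate pH 7, DTT and 1.15% KCl, at 37 °C in air. Stopped with TCA/EtOH; supernatant read spectrophotometrically (Booth). Percent inhibition vs control; three experiments in triplicate.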

For test [2], the species on record is Cricetulus griseus. Briefly: Percent inhibition against AHAT when compound 8 is used as substrate at 1 mM concentration. The method, boiled down:
(§1)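 Partially purified hamster hepatic AHAT; 1 mM inhibitor (final) in ethanol was preincubated with enzyme for 5 min, then acyl donor (2.5 μmol) and 4-aminoazobenzene (0.375 μmol) were added. Mix: pyrophosphate buffer pH 7, DTT, KCl, 2.5 mL, 37 °C in air, read after 10 min. TCA-ethanol stop; spectrophotometric read-out of transacetylation. % inhibition vs control; three experiments in triplicate.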

The species entered for test [3] is Cricetulus griseus. Description: Percent inhibition against AHAT when compound 10 is used as substrate at 1 mM concentration. In short, it runs like this: as §1

As to `O=C(CO)Nc1ccc2c(c1)Cc1ccccc1-2`, the Transacetylation rate in the test filed under Cricetulus griseus [1] was determined as 0.02 nmol/min/mg.
For `CC(=O)N(O)c1ccc2c(c1)Cc1ccccc1-2`, in the test filed under Cricetulus griseus [1], the Transacetylation rate was 19.3 nmol/min/mg.
As to p-Chloromercuribenzenesulfonate, the results for the inhibition in the test listed under Cricetulus griseus [2] and in the test filed under Cricetulus griseus [3] were 92% and 96%, respectively.
`CC(=O)Nc1ccc(-c2ccccc2)cc1`: the Transacetylation rate in the test listed under Cricetulus griseus [1] is 0.27 nmol/min/mg.
On the same count and under the same terms, to `CC(=O)Nc1ccc2c(c1O)Cc1ccccc1-2` belongs 0.11 nmol/min/mg.
The same measure, in the same setting: then `CC(=O)Nc1ccc(-c2ccccc2)cc1O`, with 0.69 nmol/min/mg.
`CC(=O)N(O)c1ccc(/C=C/c2ccccc2)cc1` returned a Transacetylation rate in the test filed under Cricetulus griseus [1] of 9.73 nmol/min/mg.
Take `CCN1C(=O)C=CC1=O`: the inhibition was 77% in the test filed under Cricetulus griseus [2] and 86% in the test filed under Cricetulus griseus [3].
For the compound `CC(=O)N(O)c1ccc(-c2ccccc2)cc1`, the Transacetylation rate in the test listed under Cricetulus griseus [1] is 13.3 nmol/min/mg.
In the test filed under Cricetulus griseus [1], `O=C(CO)Nc1ccc(/C=C/c2ccccc2)cc1` yielded a Transacetylation rate of 0.18 nmol/min/mg.
`NC(=O)CI`: the inhibition in the test filed under Cricetulus griseus [2] and in the test filed under Cricetulus griseus [3] was 99% in each case.
Regarding `O=C(CO)Nc1ccc(-c2ccccc2)cc1`, the Transacetylation rate in the test listed under Cricetulus griseus [1] stood at 0.03 nmol/min/mg.
For the compound `CC(=O)Nc1cc2c(cc1O)-c1ccccc1C2`, in the test listed under Cricetulus griseus [1], the Transacetylation rate turned out to be 0.05 nmol/min/mg.

What is called inhibition is the drop in the measured response relative to a control, in per cent. Low readings indicate a weak effect, high ones a strong effect.
